Data reported in ChEMBL document CHEMBL1140829, “1-Aminoindanes as novel motif with potential atypical antipsychotic properties” (Bioorg Med Chem Lett, 2008).

Legend:
[1] = molecular target: T1, Alpha-1A adrenergic receptor (Rattus norvegicus, UniProt P43140); experiment: Displacement of [3H]prazosin from rat adrenergic alpha1A receptor expressed in fibroblast cells; format: cell-based
T1 sequence (P43140 whole entry): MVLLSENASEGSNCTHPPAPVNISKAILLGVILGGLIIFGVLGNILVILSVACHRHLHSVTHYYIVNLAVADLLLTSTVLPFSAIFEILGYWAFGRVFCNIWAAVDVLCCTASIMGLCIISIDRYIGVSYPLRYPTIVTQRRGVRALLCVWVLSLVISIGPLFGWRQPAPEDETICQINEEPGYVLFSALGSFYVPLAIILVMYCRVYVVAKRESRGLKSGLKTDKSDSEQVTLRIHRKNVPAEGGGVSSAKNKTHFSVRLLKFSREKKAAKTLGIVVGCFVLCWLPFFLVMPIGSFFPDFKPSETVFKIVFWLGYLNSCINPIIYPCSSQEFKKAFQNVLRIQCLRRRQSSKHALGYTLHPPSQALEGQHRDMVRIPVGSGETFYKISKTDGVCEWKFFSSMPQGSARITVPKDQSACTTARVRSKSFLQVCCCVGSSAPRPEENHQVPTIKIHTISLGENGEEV
In short: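 Cloned rat alpha1a receptor in fibroblast cell membranes; [3H]prazosin as radioligand, incubated with or without a range of compound concentrations. Filtration under vacuum removed free label; bound measured by liquid scintillation counting. Percent inhibition of specific binding vs concentration fit by nonlinear regression for IC50.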

[2] = molecular target: T2, 5-hydroxytryptamine receptor 1A (Homo sapiens, UniProt P08908); experiment: (§1) Displacement of [3H]8OHDPAT from human 5HT1A receptor
T2 sequence (P08908 whole entry): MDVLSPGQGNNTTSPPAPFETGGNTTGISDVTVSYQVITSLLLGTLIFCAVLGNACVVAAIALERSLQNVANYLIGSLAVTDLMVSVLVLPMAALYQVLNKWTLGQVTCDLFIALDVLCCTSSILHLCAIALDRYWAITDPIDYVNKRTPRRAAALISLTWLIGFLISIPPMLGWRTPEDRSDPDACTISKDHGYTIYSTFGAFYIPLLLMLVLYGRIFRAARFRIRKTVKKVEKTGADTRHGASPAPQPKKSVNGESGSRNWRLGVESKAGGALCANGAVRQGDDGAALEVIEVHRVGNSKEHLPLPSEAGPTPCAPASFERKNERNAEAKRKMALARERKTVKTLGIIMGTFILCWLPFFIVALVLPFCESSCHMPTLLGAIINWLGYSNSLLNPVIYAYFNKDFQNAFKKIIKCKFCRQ
In short: (§2)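 Radioligand competition binding on cloned human receptor membranes: [3H]8-OH-DPAT for 5-HT1A; CHO-cell D2L membranes with [3H]spiperone. Membranes plus radioligand with or without varying compound concentrations. Bound and free separated by vacuum filtration; bound counted by liquid scintillation. Concentration–percent inhibition of specific binding fit by nonlinear regression to IC50.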

[3] = molecular target: Voltage-gated inwardly rectifying potassium channel KCNH2 (Homo sapiens, UniProt Q12809); experiment: Displacement of [3H]dofetilide from human ERG channel expressed in HEK293 cells; format: cell-based
D(2) dopamine receptor [4] = molecular target: T3, D(2) dopamine receptor (Homo sapiens, UniProt P14416); experiment: Displacement of [3H]spiperone from human D2L receptor expressed in CHO cells; format: cell-based; in short: as §2
[5] = molecular target: 5-hydroxytryptamine receptor 2A (Homo sapiens, UniProt P28223); experiment: Displacement of [3H]ketanserin from human 5HT2A receptor expressed in Swiss 3T3 cells; format: cell-based
In short: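 Membranes from Swiss 3T3 cells expressing human 5-HT2A, labeled with [3H]ketanserin, incubated with or without varying compound concentrations. Vacuum filtration separated unbound label; bound label read by liquid scintillation. IC50 from nonlinear-regression fit of concentration vs percent inhibition of specific binding. Ki reported as geometric mean of at least three experiments.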

[6] = molecular target: T4, 5-hydroxytryptamine receptor 1A (Homo sapiens) (UniProt P08908); experiment: as §1; in short: as §2
T4 sequence (whole entry): T2 sequence (P08908 whole entry)

D(2) dopamine receptor [7] = molecular target: T3, D(2) dopamine receptor; experiment: Displacement of [3H]spiperone from human D2L receptor expressed in CHO cells at 100 nM; format: cell-based

T3 sequence (P14416 whole entry): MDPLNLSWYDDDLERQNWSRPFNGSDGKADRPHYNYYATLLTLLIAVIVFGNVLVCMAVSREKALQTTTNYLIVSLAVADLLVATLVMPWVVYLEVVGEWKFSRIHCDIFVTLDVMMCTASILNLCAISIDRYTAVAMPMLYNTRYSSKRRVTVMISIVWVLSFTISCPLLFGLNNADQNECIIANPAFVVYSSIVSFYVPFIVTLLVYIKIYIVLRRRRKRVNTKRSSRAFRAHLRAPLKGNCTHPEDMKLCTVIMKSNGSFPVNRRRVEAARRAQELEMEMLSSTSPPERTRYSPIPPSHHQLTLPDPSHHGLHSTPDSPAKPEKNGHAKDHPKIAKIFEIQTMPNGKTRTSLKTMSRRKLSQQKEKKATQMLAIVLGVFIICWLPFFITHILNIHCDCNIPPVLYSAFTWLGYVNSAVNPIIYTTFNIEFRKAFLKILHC
Voltage-gated inwardly rectifying potassium channel KCNH2, sequence (Q12809 whole entry): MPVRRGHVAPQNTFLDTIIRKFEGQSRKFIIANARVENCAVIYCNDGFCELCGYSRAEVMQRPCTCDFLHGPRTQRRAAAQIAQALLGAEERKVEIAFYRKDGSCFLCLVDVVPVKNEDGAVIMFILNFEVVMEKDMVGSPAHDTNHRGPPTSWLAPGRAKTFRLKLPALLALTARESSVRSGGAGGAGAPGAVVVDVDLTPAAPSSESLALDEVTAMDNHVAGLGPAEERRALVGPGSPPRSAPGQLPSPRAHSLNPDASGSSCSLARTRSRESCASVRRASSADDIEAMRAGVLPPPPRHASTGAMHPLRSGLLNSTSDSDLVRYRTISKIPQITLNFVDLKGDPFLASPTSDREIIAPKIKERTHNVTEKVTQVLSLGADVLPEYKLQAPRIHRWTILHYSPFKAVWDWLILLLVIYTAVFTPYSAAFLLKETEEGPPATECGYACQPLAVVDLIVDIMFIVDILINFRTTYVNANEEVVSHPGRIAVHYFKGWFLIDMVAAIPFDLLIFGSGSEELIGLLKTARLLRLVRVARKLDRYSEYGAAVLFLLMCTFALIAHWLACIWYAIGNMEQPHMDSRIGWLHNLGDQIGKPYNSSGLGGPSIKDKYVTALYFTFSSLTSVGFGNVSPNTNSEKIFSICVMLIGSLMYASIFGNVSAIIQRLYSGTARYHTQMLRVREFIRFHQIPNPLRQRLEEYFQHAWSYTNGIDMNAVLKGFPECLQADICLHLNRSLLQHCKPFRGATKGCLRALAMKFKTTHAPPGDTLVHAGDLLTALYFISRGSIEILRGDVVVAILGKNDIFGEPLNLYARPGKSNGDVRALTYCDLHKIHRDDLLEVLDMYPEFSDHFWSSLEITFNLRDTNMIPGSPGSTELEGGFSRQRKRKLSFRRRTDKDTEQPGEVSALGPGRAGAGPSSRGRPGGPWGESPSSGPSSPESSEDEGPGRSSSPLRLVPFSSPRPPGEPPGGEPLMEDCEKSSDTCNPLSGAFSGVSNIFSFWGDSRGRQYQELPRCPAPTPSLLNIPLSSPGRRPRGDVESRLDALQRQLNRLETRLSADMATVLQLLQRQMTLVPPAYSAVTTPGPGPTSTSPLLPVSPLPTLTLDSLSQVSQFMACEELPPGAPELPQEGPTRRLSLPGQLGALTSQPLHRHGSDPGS
5-hydroxytryptamine receptor 2A, sequence (P28223 whole entry): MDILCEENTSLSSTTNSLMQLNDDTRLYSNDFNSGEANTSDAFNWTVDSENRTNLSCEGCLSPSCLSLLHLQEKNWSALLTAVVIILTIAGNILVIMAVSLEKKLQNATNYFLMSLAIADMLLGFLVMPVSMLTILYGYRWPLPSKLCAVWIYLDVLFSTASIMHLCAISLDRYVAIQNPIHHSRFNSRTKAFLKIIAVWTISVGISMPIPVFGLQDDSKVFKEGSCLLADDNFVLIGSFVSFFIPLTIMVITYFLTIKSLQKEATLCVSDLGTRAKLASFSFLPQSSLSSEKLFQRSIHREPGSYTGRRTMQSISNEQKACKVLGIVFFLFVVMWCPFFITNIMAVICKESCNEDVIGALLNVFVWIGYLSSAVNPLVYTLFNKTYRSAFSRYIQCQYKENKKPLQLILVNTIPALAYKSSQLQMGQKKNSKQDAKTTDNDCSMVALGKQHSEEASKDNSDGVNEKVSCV

| SMILES | Ki [1] | Ki [2] | Ki [3] | Ki (D(2) dopamine receptor [4]) | Ki [5] | Intrinsic activity [6] | Activity (D(2) dopamine receptor [7]) | Activity ([3]; human, hek293) |
| --- | --- | --- | --- | --- | --- | --- | --- | --- |
| O=C(NC1CCc2ccc(CCN3CCN(c4nsc5ccccc45)CC3)cc21)c1cccnc1 (centres undefined) | 3.31 nM | 4.5 nM | 358 nM | 6 nM | 0.95 nM |  |  |  |
| CCC(=O)NC1CCc2cc(CCN3CCN(c4nsc5ccccc45)CC3)ccc21 (centres undefined) | 0.45 nM | 2 nM | 184 nM |  | 0.25 nM | 60% | 21% |  |
| NC1CCc2ccc(CCN3CCN(c4nsc5ccccc45)CC3)cc21 (centres undefined) | 2.72 nM | 2 nM | 616 nM | 21 nM | 0.09 nM | 60% |  |  |
| O=C(NC1CCc2cc(CCN3CCN(c4nsc5ccccc45)CC3)ccc21)C(F)(F)F (centres undefined) | 0.3 nM | 1 nM |  | 8 nM | 0.15 nM | 60% |  |  |
| CC(C)C(=O)NC1CCc2cc(CCN3CCN(c4nsc5ccccc45)CC3)ccc21 (centres undefined) | 0.49 nM | 1 nM | 219 nM |  | 0.65 nM |  | 17% |  |
| O=C(Cc1ccccc1)NC1CCc2ccc(CCN3CCN(c4nsc5ccccc45)CC3)cc21 (centres undefined) | 5.27 nM | 20.9 nM |  | 26 nM | 0.04 nM | 60% |  |  |
| Cc1ccc(C(=O)NC2CCc3ccc(CCN4CCN(c5nsc6ccccc56)CC4)cc32)cc1 (centres undefined) | 13.5 nM | 28.1 nM | 194 nM | 15 nM | 3 nM |  |  |  |
| O=C(NC1CCc2ccc(CCN3CCN(c4nsc5ccccc45)CC3)cc21)C1CC1 (centres undefined) | 2.22 nM | 12 nM | 35 nM | 21 nM | 0.3 nM | 60% |  |  |
| O=C(NC1CCc2ccc(CCN3CCN(c4nsc5ccccc45)CC3)cc21)c1ccccc1 (centres undefined) | 10.9 nM | 41.8 nM |  | 22 nM | 4.75 nM |  |  |  |
| CCCC(=O)NC1CCc2cc(CCN3CCN(c4nsc5ccccc45)CC3)ccc21 (centres undefined) | 0.9 nM | 2 nM | 269 nM |  | 0.5 nM | 60% | 21% |  |
| O=C(CCc1ccccc1)NC1CCc2ccc(CCN3CCN(c4nsc5ccccc45)CC3)cc21 (centres undefined) | 10.3 nM | 37.2 nM |  | 33 nM | 0.95 nM | 60% |  |  |
| O=C(NC1CCc2ccc(CCN3CCN(c4nsc5ccccc45)CC3)cc21)c1ccc(Cl)cc1 (centres undefined) | 5.64 nM | 56 nM | 166 nM | 5 nM | 0.1 nM | 60% |  |  |
| O=C(NC1CCc2ccc(CCN3CCN(c4nsc5ccccc45)CC3)cc21)c1ccco1 (centres undefined) | 1.38 nM | 7.9 nM | 35 nM | 5 nM | 0.55 nM |  |  |  |
| CC(=O)NC1CCc2ccc(CCN3CCN(c4nsc5ccccc45)CC3)cc21 (centres undefined) | 1.34 nM | 7.5 nM | 885 nM | 22 nM | 0.01 nM | 60% |  |  |
| O=C(NC1CCc2ccc(CCN3CCN(c4nsc5ccccc45)CC3)cc21)C(F)(F)F (centres undefined) | 1.92 nM | 4.9 nM | 101 nM | 10 nM |  |  |  |  |
| O=C(NC1CCc2ccc(CCN3CCN(c4nsc5ccccc45)CC3)cc21)c1ccc(F)cc1 (centres undefined) | 10.3 nM | 66.7 nM | 78 nM | 6 nM | 2.45 nM |  |  |  |
| O=C(NC1CCc2cc(CCN3CCN(c4nsc5ccccc45)CC3)ccc21)c1ccc(F)cc1 (centres undefined) | 15.6 nM | 7.8 nM | 135 nM | 10 nM | 1.65 nM | 60% |  |  |
| O=C(NC1CCc2cc(CCN3CCN(c4nsc5ccccc45)CC3)ccc21)C1CC1 (centres undefined) | 0.73 nM | 2 nM | 137 nM |  | 0.45 nM |  | 27% |  |
| CC(=O)NC1CCc2cc(CCN3CCN(c4nsc5ccccc45)CC3)ccc21 (centres undefined) | 3.18 nM | 1.1 nM | 2200 nM | 15 nM | 0.33 nM | 60% |  |  |
| CCC(=O)NC1CCc2ccc(CCN3CCN(c4nsc5ccccc45)CC3)cc21 (centres undefined) | 3.03 nM | 5 nM | 164 nM | 34 nM | 0.01 nM |  |  |  |
| O=C(NC1CCc2cc(CCN3CCN(c4nsc5ccccc45)CC3)ccc21)c1cccnc1 (centres undefined) | 17.4 nM | 7.7 nM | 202 nM | 5 nM | 0.68 nM | 60% |  |  |
| O=C(NC1CCc2ccc(CCN3CCN(c4nsc5ccccc45)CC3)cc21)c1ccno1 (centres undefined) | 1.88 nM | 6.5 nM | 150 nM |  | 0.08 nM |  |  |  |
| CCCC(=O)NC1CCc2ccc(CCN3CCN(c4nsc5ccccc45)CC3)cc21 (centres undefined) | 3.96 nM | 5.5 nM |  | 27 nM | 0.45 nM | 60% |  |  |
| CC(C)C(=O)NC1CCc2ccc(CCN3CCN(c4nsc5ccccc45)CC3)cc21 (centres undefined) | 3.61 nM | 12 nM | 278 nM | 67 nM | 0.75 nM |  |  |  |
| O=C1Cc2cc(CCN3CCN(c4nsc5ccccc45)CC3)c(Cl)cc2N1 [ZIPRASIDONE] | 0.5 nM | 4 nM |  |  |  |  |  | Not Active |
